Reference: ChEMBL document CHEMBL3612047, “Synthesis, antiproliferative activity and possible mechanism of action of novel 2-acetamidobenzamides bearing the 2-phenoxy functionality” (Bioorg Med Chem, 2015)
The source made the active and inactive calls. The rule behind the calls is not given here.

How the values were obtained:
[1] = test system: K562; assay: Induction of apoptosis in human K562 cells assessed as reduction in pro-caspase-3 levels at 10 uM incubated for 48 hrs by Western blot method relative to basal level; assay type: functional; details: K562, 48 h
Method in brief: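 K562 cells were seeded at 1.5 × 10⁵/well and treated 48 h. Lysate protein was measured by Lowry assay and run on SDS-PAGE. Blots on nitrocellulose were probed with alkaline phosphatase-conjugated antibodies to pro-caspases 3 and 6. Loading was checked by Ponceau red and β-actin immunoblot, with level expressed against basal. Three independent experiments.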

[2] = Growth inhibition of human LOXIMVI cells by NCI standard protocol based method; assay type: functional; details: LOX IMVI
Method in brief: (§1)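 NCI full 60-cell-line panel, 5-dose assay to the NCI standard protocol. GI₅₀ is the molar concentration inhibiting 50% net cell growth. Mean graph midpoint is averaged over all lines; where the effect is not reached, the highest tested concentration is used.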

[3] = Growth inhibition of human NCI60 cells by NCI standard protocol based method; assay type: functional; details: for TGI: read-out: pTGI (converted); method in brief: as §1
[4] = test system: K562; assay: Reduction in cell number of human K562 cells at 10 and 25 uM incubated for 48 hrs by light microscopy; assay type: functional, cell-based
Method in brief: (§2)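 K562 cells (8 × 10³/well) plated on poly-D-lysine-coated wells and treated at 10 or 25 μM for 48 h. Examined by light microscopy at 200× for shape, detachment, cell number and cell size.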

[5] = test system: K562; assay: Induction of apoptosis in human K562 cells assessed as late apoptotic cells level at 10 uM incubated for 24 hrs by Annexin-V and propidium iodide staining staining based flow cytometry (reference value: 0.2%); assay type: functional
[6] = test system: HCT-116; assay: Growth inhibition of human HCT116 cells by NCI standard protocol based method; assay type: functional; method in brief: as §1
[7] = test system: K562; assay: Induction of cell cycle arrest in human K562 cells assessed as accumulation at G2/M phase at 10 uM incubated for 48 hrs by propidium iodide staining based flow cytometry (reference value: 27.4%); assay type: functional
[8] = test system: K562; assay: Induction of apoptosis in human K562 cells assessed as early apoptotic cells level at 10 uM incubated for 24 hrs by Annexin-V and propidium iodide staining staining based flow cytometry (reference value: 1.6%); assay type: functional
[9] = test system: K562; assay: Induction of cell cycle arrest in human K562 cells assessed as accumulation at sub G0/G1 phase at 10 uM incubated for 24 hrs by propidium iodide staining based flow cytometry (reference value: 0.8%); assay type: functional
[10] = test system: K562; assay: Induction of cell cycle arrest in human K562 cells assessed as accumulation at sub G0/G1 phase at 10 uM incubated for 48 hrs by propidium iodide staining based flow cytometry (reference value: 0.8%); assay type: functional
[11] = test system: SK-MEL-5; assay: Growth inhibition of human SK-MEL-5 cells by NCI standard protocol based method; assay type: functional; method in brief: as §1
[12] = test system: NCI-H226; assay: Growth inhibition of human NCI-H226 cells by NCI standard protocol based method; assay type: functional; method in brief: as §1
[13] = test system: SK-MEL-2; assay: Growth inhibition of human SK-MEL-2 cells by NCI standard protocol based method; assay type: functional; method in brief: as §1
[14] = test system: SF-268; assay: Growth inhibition of human SF268 cells by NCI standard protocol based method; assay type: functional; method in brief: as §1
[15] = test system: M14; assay: Growth inhibition of human M14 cells by NCI standard protocol based method; assay type: functional; method in brief: as §1
[16] = test system: HCT-15; assay: Growth inhibition of human HCT15 cells by NCI standard protocol based method; assay type: functional; method in brief: as §1
[17] = test system: KM12; assay: Growth inhibition of human KM12 cells by NCI standard protocol based method; assay type: functional; method in brief: as §1
[18] = test system: TK-10; assay: Growth inhibition of human TK10 cells by NCI standard protocol based method; assay type: functional
Method in brief: (§3)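 NCI 60-cell-line screen, standard NCI protocol. Single high dose of 10⁻⁵ M first, then a 5-dose assay across the full panel. Reported as GI₅₀, TGI and LC₅₀, the molar concentrations giving 50% net growth inhibition, total growth inhibition and 50% net cell death. Where an effect was not reached, the highest tested concentration was used.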

[19] = test system: K562; assay: Reduction in cell size of human K562 cells at 10 and 25 uM incubated for 48 hrs by light microscopy; assay type: functional, cell-based; method in brief: as §2
[20] = test system: K562; assay: Induction of morphological changes in human K562 cells assessed as cell detachment at 10 and 25 uM incubated for 48 hrs by light microscopy; assay type: functional, cell-based; method in brief: as §2
[21] = test system: NCI-H460; assay: Growth inhibition of human NCI-H460 cells by NCI standard protocol based method; assay type: functional; method in brief: as §1
[22] = test system: UACC-62; assay: Growth inhibition of human UACC62 cells by NCI standard protocol based method; assay type: functional; method in brief: as §3
[23] = test system: 786-0; assay: Growth inhibition of human 786-0 cells by NCI standard protocol based method; assay type: functional; method in brief: as §1
[24] = test system: K562; assay: Induction of apoptosis in human K562 cells assessed as viable cells level at 10 uM incubated for 24 hrs by Annexin-V and propidium iodide staining staining based flow cytometry (reference value: 98%); assay type: functional
[25] = test system: K562; assay: Induction of cell cycle arrest in human K562 cells assessed as accumulation at G2/M phase at 10 uM incubated for 24 hrs by propidium iodide staining based flow cytometry (reference value: 31.6%); assay type: functional
[26] = test system: PC-3; assay: Growth inhibition of human PC3 cells by NCI standard protocol based method; assay type: functional; method in brief: as §1
[27] = test system: K562; assay: Induction of apoptosis in human K562 cells assessed as necrotic cells level at 10 uM incubated for 24 hrs by Annexin-V and propidium iodide staining staining based flow cytometry (reference value: 0.3%); assay type: functional
[28] = test system: HL-60(TB); assay: Growth inhibition of human HL-60(TB) cells by NCI standard protocol based method; assay type: functional
Method in brief: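 Tested in the NCI 60-cell-line screen under its standard protocol. A single-dose prescreen was run at 10⁻⁵ M, then a five-dose assay. GI50 is the molar concentration that inhibits net cell growth by 50%.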

[29] = test system: MDA-MB-468; assay: Growth inhibition of human MDA-MB-468 cells by NCI standard protocol based method; assay type: functional; method in brief: as §1
[30] = test system: K562; assay: Induction of morphological changes in human K562 cells at 10 and 25 uM incubated for 48 hrs by light microscopy; assay type: functional, cell-based; method in brief: as §2
[31] = test system: NCI/ADR-RES; assay: Growth inhibition of human NCI/ADR-RES cells by NCI standard protocol based method; assay type: functional; method in brief: as §1
[32] = Growth inhibition of human RXF393 cells by NCI standard protocol based method; assay type: functional; details: RXF 393; method in brief: as §1
[33] = Growth inhibition of human SF539 cells by NCI standard protocol based method; assay type: functional; details: SF-539; method in brief: as §1
[34] = test system: NCI-H522; assay: Growth inhibition of human NCI-H522 cells by NCI standard protocol based method; assay type: functional; method in brief: as §1
[35] = test system: K562; assay: Induction of cell cycle arrest in human K562 cells assessed as accumulation at G0/G1 phase at 10 uM incubated for 24 hrs by propidium iodide staining based flow cytometry (reference value: 54.9%); assay type: functional
[36] = test system: A549; assay: Growth inhibition of human A549/ATCC cells by NCI standard protocol based method; assay type: functional; method in brief: as §1
[37] = molecular target: Tubulin (Homo sapiens) (UniProt P68371+Q9H4B7+P0DPH7+P68366+Q13509+Q71U36+P04350+Q3ZCM7+P07437+P68363+Q9BQE3+Q6PEY2+Q13885+Q9BVA1+Q9BUF5); assay: Inhibition of tubulin (unknown origin) assembly; assay type: protein-complex assay
[38] = test system: OVCAR-4; assay: Growth inhibition of human OVCAR4 cells by NCI standard protocol based method; assay type: functional; method in brief: as §1

Row | Structure (SMILES) | GI50 [2] | GI50 [3] | LC50 [3] | TGI [3] | GI50 [6] | GI50 [11] | GI50 [13] | GI50 [14] | GI50 [15] | GI50 [16] | GI50 [17] | GI50 [18] | GI50 [21] | GI50 [22] | GI50 [23] | GI50 [26] | GI50 [28] | GI50 [29] | GI50 [31] | GI50 [32] | further results
1 | NC(=O)c1cc(I)ccc1NC(=O)COc1ccccc1 | 0.822 µM | 0.692 µM | 89.1 µM | 35.5 µM | 0.517 µM | 0.533 µM | 0.463 µM | 0.934 µM | 0.389 µM | 0.253 µM | 0.308 µM | 8.11 µM | 0.425 µM | 0.701 µM | 1.07 µM | 0.428 µM | 0.339 µM | 0.351 µM | 0.344 µM | 0.413 µM | inhibition at 10 µM [1]: 40%; Activity [4]: Active; Activity [5]: 12.5%; Activity [7]: 13.3%; Activity [8]: 24.5%; Activity [9]: 14.5%; Activity [10]: 32.9%; GI50 [12]: 4.94 µM; Activity [19]: Active; Activity [20]: Active; Activity [24]: 62.1%; Activity [25]: 2.4%; Activity [27]: 0.9%; Activity [30]: Active; GI50 [33]: 0.249 µM; GI50 [34]: 0.63 µM; Activity [35]: 78.5%; GI50 [36]: 0.732 µM; inhibition [37]: inactive
2 | NC(=O)c1cc(Cl)ccc1NC(=O)COc1ccccc1 | 8.33 µM | 4.9 µM | 100 µM | 72.4 µM | 2.72 µM | 7.45 µM | 5.08 µM | 9.89 µM | 2.21 µM | 1.57 µM | 2.13 µM | 63.8 µM | 3 µM | 5.42 µM | 9.54 µM | 3.22 µM | 3.29 µM | 1.74 µM | 1.43 µM | 3.93 µM | GI50 [33]: 1.8 µM; GI50 [34]: 3.78 µM; GI50 [36]: 7.06 µM; inhibition [37]: inactive
3 | COc1ccc(NC(=O)COc2ccccc2)c(C(N)=O)c1 | 0.869 µM | 0.891 µM | 97.7 µM | 49 µM | 0.518 µM | 1.68 µM | 0.611 µM | 2.42 µM | 0.514 µM | 0.432 µM | 0.388 µM | 23.8 µM | 0.484 µM | 1.05 µM | 2.1 µM | 0.464 µM | 0.34 µM | 0.345 µM | 0.418 µM | 1.4 µM | GI50 [12]: 21.5 µM; GI50 [38]: > 100 µM; GI50 [33]: 0.441 µM; GI50 [34]: 1.19 µM; GI50 [36]: 0.908 µM; inhibition [37]: inactive
4 | COc1cc(NC(=O)COc2ccccc2)c(C(N)=O)cc1OC | 1.81 µM | 1.95 µM | 93.3 µM | 49 µM | 0.62 µM | 0.766 µM | 0.203 µM | 6.77 µM | 4 µM | 0.804 µM | 0.443 µM | 14.4 µM | 0.529 µM | 2.52 µM | 7.32 µM | 2.23 µM | 0.293 µM | 0.848 µM | 0.487 µM | 1.69 µM | inhibition at 10 µM [1]: 50%; Activity [4]: Active; Activity [5]: 11.6%; Activity [7]: 31.2%; Activity [8]: 22.7%; Activity [9]: 13.2%; Activity [10]: 20.6%; GI50 [12]: 42.8 µM; Activity [19]: Active; Activity [20]: Active; GI50 [38]: > 100 µM; Activity [24]: 63.3%; Activity [25]: 2.8%; Activity [27]: 2.3%; Activity [30]: Active; GI50 [33]: 0.563 µM; GI50 [34]: 0.41 µM; Activity [35]: 80%; GI50 [36]: 0.917 µM; inhibition [37]: inactive
